Experimental data: ChEMBL document CHEMBL4190366, “Discovery and synthesis of novel Wogonin derivatives with potent antitumor activity in vitro” (Eur J Med Chem, 2017)
Active and inactive are the calls of the source. The rule behind the calls is not given here.

Assays:
[1] = target: Hepatocyte growth factor receptor (Homo sapiens, UniProt P08581); assay: Inhibition of c-Met (unknown origin)
Procedure, shortened: (§1)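 Kinase profiling run as a contract service, with ATP at the Km of each kinase.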

L02 [2] = assay: Cytotoxicity in human LO2 cells assessed as reduction in cell viability at 15 uM incubated for 48 hrs by MTT assay; type: cell-based; settings: l02, 48 h
Procedure, shortened: (§2)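 Normal hepatic L02 cells incubated with compound for 48 h. Cell viability measured across a concentration series.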

[3] = Selectivity index, ratio of IC50 for human LO2 cells to IC50 for human HeLa cells; type: toxicity; settings: LO2 cells versus HeLa cells, read-out: Ratio IC50
Procedure, shortened: (§3)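 Selectivity ratio is L02 IC50 divided by cancer-cell IC50, each taken from the MTT viability assay.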

[4] = Selectivity index, ratio of IC50 for human LO2 cells to IC50 for human LNCAP cells; type: toxicity; settings: LO2 cells versus LNCAP cells, read-out: Ratio IC50; procedure, shortened: as §3
[5] = Selectivity index, ratio of IC50 for human LO2 cells to IC50 for human MCF7 cells; type: toxicity; settings: LO2 cells versus MCF7 cells, read-out: Ratio IC50; procedure, shortened: as §3
[6] = target: Cyclin-dependent kinase 9 (Homo sapiens, UniProt P50750); assay: Inhibition of CDK9 (unknown origin); procedure, shortened: as §1
Chain of Cyclin-dependent kinase 9 (P50750 whole entry): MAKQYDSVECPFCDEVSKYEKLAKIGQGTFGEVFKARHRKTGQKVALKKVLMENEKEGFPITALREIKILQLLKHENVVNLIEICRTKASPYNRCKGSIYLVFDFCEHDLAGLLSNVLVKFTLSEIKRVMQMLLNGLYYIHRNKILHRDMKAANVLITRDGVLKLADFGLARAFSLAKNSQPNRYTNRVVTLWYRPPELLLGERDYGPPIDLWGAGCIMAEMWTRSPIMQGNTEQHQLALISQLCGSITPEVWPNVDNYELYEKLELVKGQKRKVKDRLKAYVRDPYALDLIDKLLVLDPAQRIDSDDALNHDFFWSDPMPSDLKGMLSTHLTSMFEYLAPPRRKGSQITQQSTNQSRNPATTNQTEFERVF

HepG2 [7] = assay: Cytotoxicity in human HepG2 cells assessed as reduction in cell viability incubated for 72 hrs by MTT assay; type: functional, cell-based
Procedure, shortened: (§4)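 Cells pre-incubated 24 h at 37 °C, 5% CO2, then exposed to a range of compound concentrations for 72 h. Viability read as mitochondrial MTT-to-formazan conversion, absorbance at 570 nm.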

[8] = Selectivity index, ratio of IC50 for human LO2 cells to IC50 for human A549 cells; type: toxicity; settings: LO2 cells versus A549 cells, read-out: Ratio IC50; procedure, shortened: as §3
HepG2 [9] = assay: Induction of apoptosis in human HepG2 cells assessed as apoptosis level at 6 uM incubated for 24 hrs by FITC-labelled Annexin V/PI staining based flow cytometry (reference value: 2.6%); type: functional
Procedure, shortened: (§5)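 HepG2 treated 24 h with 2, 4 or 6 µM; 0.1% DMSO vehicle control. Stained with FITC-Annexin V/PI and analysed by flow cytometry 10-15 min after staining. Annexin V+/PI- counted as early/median apoptotic, Annexin V+/PI+ as late apoptotic.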

B16 = assay: Cytotoxicity in mouse B16 cells assessed as reduction in cell viability incubated for 72 hrs by MTT assay; type: functional, cell-based; procedure, shortened: as §4
HeLa = assay: Cytotoxicity in human HeLa cells assessed as reduction in cell viability incubated for 72 hrs by MTT assay; type: functional, cell-based; procedure, shortened: as §4
LNCaP = assay: Cytotoxicity in human LNCAP cells assessed as reduction in cell viability incubated for 72 hrs by MTT assay; type: functional, cell-based; procedure, shortened: as §4
HepG2 [10] = assay: Ratio of cytotoxicity in human HepG2 cells at 10 uM in presence of 5 mM NAC incubated for 48 hrs by MTT assay to cytotoxicity in human HepG2 cells at 10 uM in absence of 5 mM NAC incubated for 48 hrs by MTT assay; type: functional
Procedure, shortened: (§6)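 HepG2 cells incubated 48 h with compound at 1, 5 or 10 µM, with or without 5 mM N-acetylcysteine. Ratio is cell viability with NAC divided by viability with compound alone at the same concentration.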

HepG2 [11] = assay: Induction of apoptosis in human HepG2 cells assessed as apoptosis level at 2 to 4 uM incubated for 24 hrs by FITC-labelled Annexin V/PI staining based flow cytometry; type: functional, cell-based; procedure, shortened: as §5
HepG2 [12] = assay: Ratio of cytotoxicity in human HepG2 cells at 5 uM in presence of 5 mM NAC incubated for 48 hrs by MTT assay to cytotoxicity in human HepG2 cells at 5 uM in absence of 5 mM NAC incubated for 48 hrs by MTT assay; type: functional; procedure, shortened: as §6
MCF7 = assay: Cytotoxicity in human MCF7 cells assessed as reduction in cell viability incubated for 72 hrs by MTT assay; type: functional, cell-based; procedure, shortened: as §4
[13] = target: Cyclin-dependent kinase 2 (Homo sapiens, UniProt P24941); assay: Inhibition of CDK2 (unknown origin); procedure, shortened: as §1
L02 [14] = assay: Cytotoxicity in human LO2 cells assessed as reduction in cell viability at 30 uM incubated for 48 hrs by MTT assay; type: cell-based; settings: l02, 48 h; procedure, shortened: as §2
A549 [15] = assay: Cytotoxicity in human A549 cells assessed as reduction in cell viability incubated for 72 hrs by MTT assay; settings: A549, 72 h
A549 [16] = assay: Cytotoxicity in human A549 cells assessed as reduction in cell viability incubated for 72 hrs by MTT assay
HepG2 [17] = assay: Induction of apoptosis in human HepG2 cells assessed as apoptosis level incubated for 24 hrs by FITC-labelled Annexin V/PI staining based flow cytometry; type: functional, cell-based; procedure, shortened: as §5
[18] = Selectivity index, ratio of IC50 for human LO2 cells to IC50 for mouse B16 cells; type: toxicity; settings: LO2 cells versus B16 cells, read-out: Ratio IC50; procedure, shortened: as §3
HepG2 [19] = assay: Induction of ROS generation in human HepG2 cells at 2 to 6 uM incubated for 24 hrs by DCFH-DA staining based flow cytometry; type: functional, cell-based
Procedure, shortened: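 HepG2 seeded at 6×10^4 cells/well and grown 24 h, then treated 24 h with 2, 4 or 6 µM. Washed with PBS and serum-free medium, loaded with serum-free DCFH-DA 30 min at 37 °C, washed twice cold. Fluorescence read by flow cytometry at 488/525 nm. Mean ± SEM, n = 3.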

[20] = Selectivity index, ratio of IC50 for human LO2 cells to IC50 for human HepG2 cells; type: toxicity; settings: LO2 cells versus HepG2 cells, read-out: Ratio IC50; procedure, shortened: as §3
HepG2 [21] = assay: Ratio of cytotoxicity in human HepG2 cells at 1 uM in presence of 5 mM NAC incubated for 48 hrs by MTT assay to cytotoxicity in human HepG2 cells at 1 uM in absence of 5 mM NAC incubated for 48 hrs by MTT assay; type: functional; procedure, shortened: as §6

Chain of Hepatocyte growth factor receptor (P08581 whole entry): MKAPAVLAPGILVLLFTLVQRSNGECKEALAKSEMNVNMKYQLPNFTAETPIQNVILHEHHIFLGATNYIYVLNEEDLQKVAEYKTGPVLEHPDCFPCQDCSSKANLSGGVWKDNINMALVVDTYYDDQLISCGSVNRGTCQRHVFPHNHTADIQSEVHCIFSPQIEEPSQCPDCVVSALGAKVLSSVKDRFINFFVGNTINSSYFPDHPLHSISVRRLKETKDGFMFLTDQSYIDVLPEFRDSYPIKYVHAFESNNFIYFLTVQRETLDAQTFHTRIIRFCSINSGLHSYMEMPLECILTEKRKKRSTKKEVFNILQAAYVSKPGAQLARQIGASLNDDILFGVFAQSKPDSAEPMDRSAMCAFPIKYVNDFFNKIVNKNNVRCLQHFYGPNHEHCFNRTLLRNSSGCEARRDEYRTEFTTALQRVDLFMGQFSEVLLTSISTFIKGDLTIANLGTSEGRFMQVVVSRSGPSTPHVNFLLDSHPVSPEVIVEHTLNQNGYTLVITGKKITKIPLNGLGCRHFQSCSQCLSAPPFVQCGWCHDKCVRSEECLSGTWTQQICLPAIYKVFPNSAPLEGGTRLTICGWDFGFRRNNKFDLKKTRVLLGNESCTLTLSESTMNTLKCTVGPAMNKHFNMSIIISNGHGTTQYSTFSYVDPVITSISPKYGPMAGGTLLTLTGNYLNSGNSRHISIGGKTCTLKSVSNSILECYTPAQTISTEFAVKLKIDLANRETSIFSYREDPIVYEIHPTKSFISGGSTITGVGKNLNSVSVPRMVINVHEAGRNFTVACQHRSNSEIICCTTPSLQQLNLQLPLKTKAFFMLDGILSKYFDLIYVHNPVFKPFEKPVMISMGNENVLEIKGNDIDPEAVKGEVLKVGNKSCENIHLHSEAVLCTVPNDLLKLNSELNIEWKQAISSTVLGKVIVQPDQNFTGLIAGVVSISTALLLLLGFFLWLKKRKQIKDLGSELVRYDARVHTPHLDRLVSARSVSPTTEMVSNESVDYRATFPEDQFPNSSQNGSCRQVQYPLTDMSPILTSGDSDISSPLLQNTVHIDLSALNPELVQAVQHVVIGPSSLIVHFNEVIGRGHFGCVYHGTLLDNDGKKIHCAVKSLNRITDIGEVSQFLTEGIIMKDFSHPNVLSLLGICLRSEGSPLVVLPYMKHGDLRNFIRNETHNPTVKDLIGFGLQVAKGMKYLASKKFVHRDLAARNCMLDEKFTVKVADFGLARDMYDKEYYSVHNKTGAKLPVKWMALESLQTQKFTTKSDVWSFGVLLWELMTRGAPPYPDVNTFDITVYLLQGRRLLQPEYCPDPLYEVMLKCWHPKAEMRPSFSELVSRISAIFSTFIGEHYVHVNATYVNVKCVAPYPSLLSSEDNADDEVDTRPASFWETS

In the case of CN1CCN(CCCCOc2c(OCc3ccc(C#N)cc3)cc(O)c3c(=O)cc(-c4ccccc4)oc23)CC1, the IC50 [1] is reported as 35000 nM, the Activity (L02 [2]) is reported as “Non-Toxic” and the selectivity ratio [3] is reported as 4.3 to 27. For the same molecule, the selectivity ratio [4] was 4.3 to 27, the selectivity ratio [5] was 4.3 to 27 and the IC50 [6] was 870 nM. For the same molecule, the Activity (HepG2 [7]) was “Dose-dependent effect”, the IC50 (HepG2 [7]; HepG2, 72 h) was 590 nM and the selectivity ratio [8] was 4.3 to 27. For the same molecule, the Activity (HepG2 [9]) was 30.7%, the Activity (B16) was “Dose-dependent effect” and the IC50 (B16; B16, 72 h) was 3700 nM. For the same molecule, the Activity (HeLa) was “Dose-dependent effect”, the IC50 (HeLa) was 2650 nM and the Activity (LNCaP) was “Dose-dependent effect”. For the same molecule, the IC50 (LNCaP) was 1720 nM, the Ratio (HepG2 [10]) was 7 and the Activity (HepG2 [11]) was “inactive”. For the same molecule, the Ratio (HepG2 [12]) was 5.5, the Activity (MCF7) was “Dose-dependent effect” and the IC50 (MCF7; MCF7, 72 h) was 2420 nM. For the same molecule, the IC50 [13] was 6700 nM, the Activity (L02 [14]) was “Toxic” and the IC50 (A549 [15]) was 2140 nM. For the same molecule, the Activity (A549 [16]) was “Dose-dependent effect”, the Activity (HepG2 [17]) was “Dose-dependent effect” and the selectivity ratio [18] was 4.3 to 27. For the same molecule, the Activity (HepG2 [19]) was “Dose-dependent effect”, the selectivity ratio [20] was 27 and the Ratio (HepG2 [21]) was 2.7.
